# FGF22 binding = FGF22 (human) thermal shift binding; Q9HCT0; recombinant FGF22 thermal shift, SYPRO orange fluorescence; percent of sucrose octasulfate shift, DMSO zero; activity (Tm shift, normalised), % at 9.99 µM; 340,000 compounds, 1.5% hits;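 active = mean Tm shift, scaled 0 neutral to 100 positive control, at about 1.3% or above, every replicate too, limit read from the data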
# Target sequence (Q9HCT0 whole entry, looked up): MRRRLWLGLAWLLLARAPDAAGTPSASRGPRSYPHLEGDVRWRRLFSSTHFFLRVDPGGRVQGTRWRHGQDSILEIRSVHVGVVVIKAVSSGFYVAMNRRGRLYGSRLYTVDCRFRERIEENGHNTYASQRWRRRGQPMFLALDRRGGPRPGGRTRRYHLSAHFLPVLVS
# Vif imaging = inhibitors of HIV Vif | inhibition, % at 7.49 µM | HEK293T cells, Vif self-association by quenched fluorescence, imaging, 24 h | 340,000 compounds, 0.35% hits; in the data active = inhibition above about 50%, passing the limit was not always enough
# Ecoli rRNA inh = inhibits bacterial ribosomal RNA function over humanized ribosomes | AID 720706 | GFP signal change (wild-type ribosome), % (test concentration not listed) | 350,000 compounds, 1.6% hits | E. coli WT GFP vs humanized-ribosome RFP mutants, fluorescence, 24 h; stronger effect = lower value; DMSO median 0, no signal -100;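 active = significant combined selectivity score with lowered wild-type GFP, culture density cut under 30%, mutant RFP and density less affected; inactive = any of these conditions unmet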
# PGC1a acetyl inh = PGC1a acetylation modulation, inhibitor mode; inhibition, % at 15.6 µM; 350,000 compounds, 0.17% hits; U2OS PGC1a acetylation, AlphaScreen anti-acetyl-lysine; with virally co-expressed GCN5 acetyltransferase;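 active = every replicate shows inhibition of at least 40%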;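 note: 0% = neutral control wells and 100% = positive control wells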
# PglD DTNB = blocks C. jejuni PglD acetyltransferase activity; purified PglD enzyme, DTNB colorimetric CoA detection; inhibition, % at 12.5 µM; 360,000 compounds, 0.098% hits; in the data active = inhibition above about 16%, passing the limit was not always enough
# Cneo AK release = causes C. neoformans cell lysis; adenylate kinase release luminescence, 4 h; normalised: neutral wells 0, clomiphene wells 100; lysis activity, % at 15 µM; 360,000 compounds, 0.2% hits; AID 651654;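 active = mean lysis activity across replicates of at least 80%, whatever share of replicates individually reach that level; inactive = mean lysis activity below 80%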
#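 read-out = cell lysis signal | test system = log-phase Cryptococcus neoformans yeast cells | input = cells at 5 × 10^6 per mL | medium = fresh YPD growth medium | signal = luminescent adenylate kinase detection reagent | timing = 4 h at 37 °C static, read 1 h later | dosing = single dose | controls = Clomiphene as positive lysis control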
# * marks the source's active call; other numbers are inactive results; i = inactive; . = no result shown. A selection: hits, their analogues and other compounds. The true share with any hit is near 2.9%.
SMILES,FGF22 binding,Vif imaging,Ecoli rRNA inh,PGC1a acetyl inh,PglD DTNB,Cneo AK release
CCC(COC(=O)Nc1cccc(C)c1C)NC(=O)OCC(C)C (configuration not stated),.,.,.,-1.6,0.2,-0.1
COCC(=O)Nc1ccc2c(c1)C(=O)N(C)C[C@@H](OC)[C@H](C)CN(Cc1ccccn1)[C@H](C)CO2,0.0,.,3.5,-3.5,0.6,-2.9
Fc1ccccc1CNc1cc(Cl)cc(Cl)c1,.,118.7*,.,-15.8,1.5,-1.0
CCN(Cc1ccccc1)S(=O)(=O)c1cc(C(=O)c2c(N)n(C)c(=O)n(C)c2=O)ccc1OC,-0.3,21.1,-37.4*,.,.,.
CCC(=O)N1CCCCN2[C@@H](CO)[C@H](c3ccc(C#Cc4ccccc4F)cc3)[C@@H]2C1,0.5,.,-57.7,-7.0,6.5,0.1
O=C(CCc1c[nH]c2ccccc12)Nc1ccc(Nc2ccccc2)cc1,1.4*,.,-31.3,.,.,.
COc1ccc(CN(C)C[C@H]2Oc3ccc(NC(=O)Nc4ccc(F)cc4)cc3CC(=O)N([C@@H](C)CO)C[C@@H]2C)cc1,0.0,.,-54.1,-2.2,4.7,102.0*
O=c1[nH]c2ccc(S(=O)(=O)N3CCCCC3)cc2[nH]1,0.2,-4.1,10.2,-4.2,0.5,1.1
CO[C@@H]1CN(C)C(=O)c2ccc(NS(C)(=O)=O)cc2OC[C@@H](C)N(C(=O)C2CC2)C[C@@H]1C,0.2,.,-0.8,-3.7,0.0,54.2
C[C@H]1CN([C@@H](C)CO)C(=O)c2cc(NC(=O)C3CC3)ccc2O[C@H]1CN(C)Cc1ccc(C(F)(F)F)cc1,-0.6,.,-1.2,5.2,2.7,-4.5
COc1ccc(NC(=O)Nc2ccc3c(c2)C(=O)N([C@H](C)CO)C[C@@H](C)[C@H](CN(C)S(=O)(=O)c2cn(C)cn2)O3)cc1,0.0,.,1.0,8.7,-1.2,-2.7
COc1ccc(N(C)S(=O)(=O)c2ccc(C)cc2)c([N+](=O)[O-])c1,0.1,-0.1,-20.2,-1.5,.,.
CC(C)CC#Cc1cnc2c(c1)C(=O)N([C@@H](C)CO)C[C@H](C)[C@@H](CN(C)Cc1ccc(C(=O)O)cc1)O2,0.1,.,-0.8,11.8,-2.5,2.4
O=[N+]([O-])c1ccccc1CNc1ccc(F)c(Cl)c1,0.1,-4.0,-54.5,-9.3,-10.7,3.2
CCOc1ccccc1N1CCN(C(=O)CCCc2nc3ccccc3s2)CC1,0.1,17.1,-29.6*,.,.,.
COc1ccc(CN(C(=O)c2ccc(CN3CCOCC3)o2)C(C(=O)NCC2CCCO2)c2ccc(F)cc2)cc1 (configuration not stated),0.1,-5.0,1.0,15.0,-4.1,3.4
Cc1ccc(NS(=O)(=O)c2ccc(NC(=O)C3CC3)cc2)cc1C,0.0,-1.0,-23.6*,1.3,4.2,-0.5
COC(=O)c1ccccc1S(=O)(=O)N1CCn2cccc2C1C (configuration not stated),43.0*,-1.7,12.9,.,-3.3,0.2
CCOC(=O)/C(C#N)=C/c1c[nH]c2ccccc12,.,-14.4,.,.,.,.
O=C(O)c1c2cc(Br)ccc2nc2[nH]c(=O)[nH]c(=O)c12,43.1*,19.8,-1.1,2.4,-0.9,-0.5
O=C(C[C@H]1C=C[C@@H](NS(=O)(=O)c2ccc(F)cc2)[C@H](CO)O1)NCc1ccccc1F,.,.,-3.9,0.5,.,.
O=C(c1ccc(-c2ccccc2)cc1)C1CCCN(C(=O)Cn2cncn2)C1 (configuration not stated),42.9*,6.7,-20.4,-11.7,.,.
NNC(=O)c1oc2nc(-c3ccco3)cc(-c3ccco3)c2c1N,0.1,-7.7,-14.4*,-10.2,-3.9,-0.8
COc1ccc2c3c(n(C)c2c1)[C@H](CO)N(C)CC31CCN(S(=O)(=O)c2cccs2)CC1,0.1,.,-9.2,11.0,.,.
ONC(=Nc1ccccc1Cl)c1ccccc1Cl,-0.3,-4.6,-31.5*,-8.7,3.7,5.1
SMILES,FGF22 binding,Vif imaging,Ecoli rRNA inh,PGC1a acetyl inh,PglD DTNB,Cneo AK release
COc1ccc2c(c1OC)C(=O)OC2Nc1ccccc1S(=O)(=O)C(F)F (configuration not stated),.,16.7,.,-7.7,-1.2,93.8*
CCC(CC)NC(=O)Nc1cccc(C)c1C,43.2*,-4.1,4.5,.,.,.
CCC(=O)Nc1ccc2c(c1)OC[C@@H](C)N(C(=O)NC(C)C)C[C@H](C)[C@H](OC)CN(C)C2=O,0.1,.,0.8,5.0,1.1,-4.4
Cc1onc(-c2ccccc2)c1C(=O)NC(=S)NNC(=O)c1cc(-c2ccc(F)cc2)n[nH]1,0.1,2.4,-33.1*,-10.1,-2.5,5.4
COc1cc(C(=O)NC(=S)Nc2ccc([N+](=O)[O-])cc2C)cc(OC)c1OC,0.7,-4.2,19.9,-4.4,-5.1,0.3
O=C(Cc1ccccc1)N1CCN=C1SCc1cccc([N+](=O)[O-])c1,43.0*,9.2,9.4,.,.,.
O=C(Nc1cccc(-c2cn3cccnc3n2)c1)c1ccco1,0.2,-2.0,-11.3,-15.5,0.3,-0.7
C[C@H]1CN(C)C(=O)Cc2cc([N+](=O)[O-])ccc2O[C@H]1CN(C)C(=O)OC(C)(C)C,.,.,-1.2,.,.,.
C=CCn1c(C)nnc1SCC(=O)Nc1ccc2c(c1)OCCO2,-0.2,11.9,10.8,0.9,-4.3,-0.5
COc1ccccc1OCCOc1ccc(/C=C2\C(=N)N3N=C(S(C)(=O)=O)SC3=NC2=O)cc1,2.1*,1.3,-1.1,-0.7,-6.6,-1.3
C[C@@H]1CCCCO[C@@H](CN(C)CC2CC2)[C@H](C)CN([C@@H](C)CO)C(=O)c2cc(NC(=O)CCCN(C)C)ccc2O1,0.1,.,3.1,-3.2,.,.
CC(C)Cc1ccc(S(=O)(=O)Nc2ccc3[nH]c(=O)[nH]c3c2)cc1,-0.2,-4.4,-25.5*,-7.7,-8.9,-1.0
CC(C)NC(=O)Nc1ccc2c(c1)CC(=O)N([C@H](C)CO)C[C@@H](C)[C@H](CN(C)Cc1ccc3c(c1)OCO3)O2,0.1,.,-2.9,10.8,1.1,100.4*
O=C(COc1ccccc1)Nc1nnc(-c2ccco2)o1,-0.1,6.1,23.1,0.9,0.2,13.7
CCCCOc1ncnc2c1[nH]c1ccccc12,.,88.3*,1.6,.,-3.0,-11.4
CC(C)C#Cc1cnc2c(c1)C(=O)N([C@H](C)CO)C[C@H](C)[C@@H](CN(C)Cc1cncnc1)O2,-0.2,.,-3.1,3.3,-3.6,-3.1
COc1ccc(C2=NS(=O)(=O)N(C)C(C(=O)N(C)Cc3ccccc3)=C2)cc1OC,0.0,-4.5,-19.9*,-7.7,0.3,-1.8
CC1CC(=O)N(c2ccc(NCCc3ccccc3)c([N+](=O)[O-])c2)C1=O (configuration not stated),0.2,-14.1,4.5,-9.7,1.3,3.2
O=C(CN1C(=O)NC2(CCc3ccccc32)C1=O)c1ccc(Br)s1 (configuration not stated),-0.3,-17.3,-30.5*,.,2.2,1.0
COc1cc(C(=O)Oc2cccc(C)c2)cc(OC)c1OC,.,3.3,.,0.3,-3.4,2.1
